High-throughput results (PubChem)
KCNK3 block: human KCNK3 channel inhibitors, primary screen, CHO cells, FluxOR thallium flux, B-score; Potassium channel subfamily K member 3 (Homo sapiens), O14649; FluxOR fluorescence; active compounds read low; B-score at 10 µM; AID 602410, 2012; hit rate 0.84% among 340,000;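 active = B-score under library mean minus 4 SD, starting fluorescence ratio at most library mean plus 5 SD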;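 also: more negative B-score means stronger inhibition of thallium flux through KCNK3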
Target sequence (O14649 whole entry, looked up): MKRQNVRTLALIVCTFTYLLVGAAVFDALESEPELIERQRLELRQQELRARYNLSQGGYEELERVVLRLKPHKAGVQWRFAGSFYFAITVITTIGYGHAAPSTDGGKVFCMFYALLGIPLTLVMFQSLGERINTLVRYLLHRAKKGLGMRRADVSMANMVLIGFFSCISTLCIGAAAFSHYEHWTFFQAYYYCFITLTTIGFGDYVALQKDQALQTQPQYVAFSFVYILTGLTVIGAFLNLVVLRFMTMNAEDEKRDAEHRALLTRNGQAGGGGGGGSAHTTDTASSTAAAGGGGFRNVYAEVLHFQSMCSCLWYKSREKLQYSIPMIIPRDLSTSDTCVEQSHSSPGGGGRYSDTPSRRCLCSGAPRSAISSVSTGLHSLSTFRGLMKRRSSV
hERG protect: hERG rescue from dofetilide block, primary screen, cell-based, CHO-hERG, FluxOR thallium flux, dofetilide IC70. Voltage-gated inwardly rectifying potassium channel KCNH2 (Homo sapiens), Q12809. dofetilide IC70 present. activation (rescue from dofetilide block), less the hit threshold, % at 10 µM. hit rate 0.51% among 310,000. AID 1511, 2009;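 active = activation above the mean of controls blocked by dofetilide plus 5 SD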;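 also: thallium influx through hERG after potassium depolarization seen as dye fluorescence rise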
Kir21 block: inhibitors of mouse Kir2.1 inward-rectifier potassium channel; hit rate 0.85% among 310,000; HEK293-Kir2.1, FluxOR thallium flux fluorescence; active compounds read low; B-score at 10 µM;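 active = fluorescence ratio B-score at or below minus 3 SD of library scores, with starting-brightness B-score within 2 SD, cut at about -4.2 in these data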;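 also: channel flux triggered by added potassium and thallium sulfate stimulus; B-score of peak minus minimum fluorescence over baseline after thallium stimulus; more negative B-score means stronger Kir2.1 block with less thallium influx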
KCNQ1 act: potentiators or activators of KCNQ1 channel, primary screen, cell-based, thallium flux, high-throughput; Potassium voltage-gated channel subfamily KQT member 1 (Homo sapiens), P51787; AID 2648, 2010; CHO-K1 KCNQ1, thallium flux FluxOR fluorescence; active compounds read high; B-score at 10 µM; hit rate 0.35% among 310,000;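 active = fluorescence ratio B-score, a plate-corrected score, at least three library SD, with initial intensity B-score within 5 SD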
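assay system = CHO-K1 cells stably expressing KCNQ1 | medium = assay buffer, equal DMSO in all wells | timing = 37 °C overnight plating, 90-min dark dye load, 20-min compound pretreatment | measured by = kinetic FluxOR thallium fluorescence, 10-s 1-Hz baseline, 110-s post-stimulus read | measure = fluorescence change relative to baseline, converted to B score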
KCNQ1 block: inhibitors of human KCNQ1 channel, primary screen, cell-based, thallium flux, high-throughput; B-score at 10 µM; CHO-K1 KCNQ1, FluxOR thallium flux fluorescence; active compounds read high; AID 2642, 2010; hit rate 1.3% among 310,000; Potassium voltage-gated channel subfamily KQT member 1 (Homo sapiens), P51787;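 active = compounds whose thallium flux B-score, printed positive for inhibition, exceeds three library SD while starting fluorescence stays within three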;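 also: channel opened by potassium depolarization with thallium stimulus after 20 min compound exposure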
KCNK9 block: KCNK9 potassium channel inhibitors, primary screen, HEK293 cells, thallium flux; FluxOR thallium flux fluorescence; active compounds read low; B-score at 10 µM; hit rate 1.2% among 310,000;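 active = ratio B-score over 3 SD below the library mean, with starting fluorescence within 5 SD of its mean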;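 also: negative B-score means less thallium flux so channel inhibition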
KCNK3 confirm: retest of human KCNK3 channel inhibitors, confirmation, CHO cells, FluxOR thallium flux, triplicate | shares compounds with KCNK3 block | FluxOR fluorescence; 0% buffer, 100% carvedilol maximal block | ratio percent of control, % at 10 µM | hit rate 99% among 2,400;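 active = ratio percent of control, averaged over triplicates, above buffer control mean plus 5 SD, cut at about 64% in these data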;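 also: ratio is the fluorescence rise from min to max over baseline after thallium stimulus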
KCNK3 uninduced: thallium flux inhibition in non-induced cells, primary screen, counter-screen for KCNK3 inhibitor project, cell-based, non-induced KCNK3 line, FluxOR thallium, triplicate; thallium flux ratio (lower = more inhibition) at 10 µM; AID 651747, 2012; non-induced KCNK3 parental cells; active compounds read low; hit rate 40% among 2,400; shares compounds with KCNK3 block;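 active = thallium flux ratio, averaged over three wells, more than 5 SD below the buffer control mean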;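 also: host cells are CHO cells without KCNK3 induction; ratio is peak minus trough fluorescence over baseline then normalized to buffer controls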
* hit, by the source's call; i = inactive; / = no result shown. This is a sample that favours compounds with a hit; in the whole collection about 3.8% have one here.

SMILES	KCNK3 block	hERG protect	Kir21 block	KCNQ1 act	KCNQ1 block	KCNK9 block	KCNK3 confirm	KCNK3 uninduced
COc1ccc(OC)c(NC2=C(Cl)C(=O)N(Cc3ccccc3)C2=O)c1	i	-11	2.7	i	i	i	/	/
CCOC(=O)N1CCN(CC(=O)Nc2cc3c(cc2C(C)=O)OCO3)CC1	i	-4	-0.5	i	i	i	/	/
CC(C)CC(=O)Nc1cccc(-c2nc3ccccc3[nH]2)c1	-11*	-20	0.42	i	i	i	124*	0.12*
CCOC(=O)C1=CN(Cc2ccco2)S(=O)(=O)N(C)C1CC (stereo not drawn)	i	/	/	/	/	/	/	/
Oc1cccc(-c2nc3ccc4ccccc4c3c3c2CCC3)c1	-19*	-11	-0.08	i	i	i	111*	0.15*
COC(=O)c1sc2nc(N3CCCCC3)c3c(c2c1N)CCCC3	-11*	-9	-0.67	i	i	i	104*	i
CCN1CCSc2ccc(C(=O)NCc3cc(Br)ccc3OC)cc21	i	-11	0.22	i	i	-7*	92*	i
COc1cccc(-c2cc(C(=O)N3CCCc4ccccc43)no2)c1	-12*	-13	-1.1	i	i	i	115*	i
Cn1cc([C@@H]2C[C@H]3CN(Cc4cccc(Cl)c4)C(=O)[C@]34CCCN24)c(-c2ccccc2)n1	-9.7*	-6	-1.9	i	i	-7.3*	100*	i
CC1=NCCN1S(=O)(=O)c1ccccc1[N+](=O)[O-]	i	-4	-0.62	i	i	i	/	/
Cc1ccc(S(N)(=O)=O)cc1NC(=O)C(c1ccccc1)c1ccccc1	i	0	0.33	i	i	i	/	/
CCCCN(Cc1ccco1)C(=O)C1CCCN(c2ncnc3c2nc2n3CCCCC2)C1 (stereo not drawn)	-11*	-15	0.08	i	i	i	97*	i
CCn1cnc2sc(-c3ccccc3)cc2c1=O	i	-7	-1.7	i	i	i	/	/
O=[N+]([O-])c1ccc(N2CCN(C(=S)NC3CCCCC3)CC2)cc1	-8.8*	-15	0.06	i	i	i	104*	i
COc1ccc(S(=O)(=O)CC(=O)Nc2nnc(C(F)(F)F)s2)cc1	i	-7	-0.99	i	i	i	/	/
CC[C@]12c3[nH]c4cc(-c5ccco5)ccc4c3CCN1C(=O)[C@@H](CC(=O)NCCCN(C)C)C[C@@H]2C(=O)N1CCN(C(=O)c2ccco2)CC1	i	/	/	/	/	/	/	/
Cc1ccc2c(c1)C(=O)N1[C@H]3c4ccccc4OC[C@@H]3[C@H](c3ccccc3)[C@]1(C)C(=O)N2	i	/	/	/	/	/	/	/
CCOC(=O)c1sc(NC(=O)CSc2nnc(-c3ccco3)n2CC)c(C(=O)OCC)c1C	-12*	1	0.11	i	i	i	98*	i
O=C(N/N=C/c1ccc[nH]1)c1cc(-c2ccc(Cl)cc2)nc2ccccc12	-9.1*	-15	-0.61	i	i	i	124*	0.12*
CCCc1cc(NCCCn2ccnc2)n2nc(C)c(-c3ccccc3)c2n1	-8.8*	-22	-5.8	i	i	i	109*	0.15*
COc1cc(Cl)c(C)cc1NC(=O)CN(C)Cc1cccc(OC)c1OC	-13*	-8	-2.9	i	i	i	99*	i
CSc1ccccc1C(=O)Nc1ccc(C)c(C)c1	-8.9*	-5	1.5	i	i	i	87*	i
CCN(CC)S(=O)(=O)c1ccc(C(=O)NNC(=O)C2COc3ccccc3O2)cc1 (stereo not drawn)	i	/	/	/	/	/	/	/
CCOC(=O)C1=C(C)NC(C)=C(C(=O)OCC)C1/C=C/c1ccccc1OC	i	-1	0.7	i	i	i	/	/
CCOc1ccccc1C(=O)NCC(=O)OCCOc1cccc(Cl)c1	-10*	-15	1.5	i	i	i	100*	i
SMILES	KCNK3 block	hERG protect	Kir21 block	KCNQ1 act	KCNQ1 block	KCNK9 block	KCNK3 confirm	KCNK3 uninduced
CCc1ccc2c(c1)C1(NN=C(c3cccc4ccccc34)S1)C(=O)N2 (stereo not drawn)	-13*	-2	-0.66	i	15*	i	149*	0.13*
Cc1oc2c(cc(NS(=O)(=O)c3ccc(F)cc3)c3ccccc32)c1C(=O)O	i	-4	-0.18	i	i	i	/	/
Cc1ccc(S(=O)(=O)NNC(=O)c2ccc3ccccc3n2)cc1	i	-9	-0.63	i	i	i	/	/
Cc1cc(O)c(C(C)C)cc1C1(c2cc(C(C)C)c(O)cc2C)OC(=O)c2ccccc21	-9.1*	-1	-3.1	i	i	i	120*	0.15*
CC1(C(=O)OCC(=O)Nc2nc(-c3ccc(F)c(F)c3)cs2)CC1(Cl)Cl (stereo not drawn)	-10*	-20	0.4	i	i	i	140*	0.14*
Cc1ccc(OCC(=O)NNC(=O)c2ccccc2OCc2c(C)noc2C)cc1	-8.7*	-13	0.02	i	i	i	94*	i
COc1cc(C(=O)N/N=C/c2ccc3c(c2)c2ccccc2n3C)ccc1O	-11*	-21	2.2	i	i	i	100*	i
CC(Cc1cccs1)NC(=O)Nc1ccccc1 (stereo not drawn)	-9*	-6	-0.02	i	i	i	90*	i
COc1ccc(OCCSc2nc(C)nc3ccccc23)cc1	-12*	-28	0.71	i	i	i	123*	i
O=C(Nc1ccc(Cl)cc1)N1CCC(c2nc(-c3ccccc3Cl)no2)CC1	-8.7*	-3	0.17	i	i	i	108*	0.14*
O=C(COc1c(Cl)cccc1Cl)Nc1ccccc1N1CCCC1	-9.1*	-10	0.12	i	i	i	121*	0.13*
O=C(CSc1nc(=O)n(CCN2CCOCC2)c2c1CCCC2)Nc1ccc(F)cc1F	i	-10	0.02	i	i	i	/	/
CC(C)CC1NC(=O)N(CC(=O)Nc2cc(S(=O)(=O)N3CCOCC3)ccc2Cl)C1=O (stereo not drawn)	i	/	/	/	/	/	/	/
